The source made the active and inactive calls. The rule behind the calls is not given here.
Experiments:
Assay type in all cases: functional, cell-based
PBMC [1] = test: Antiproliferative activity against activated human PBMC assessed as decrease in cell division after 72 hrs by flow cytometric analysis
In short: (§1)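 PBMC from healthy adult donors, isolated on a density gradient and cultured in RPMI 1640 with 10% heat-inactivated FCS at 37 °C and 5% CO2. 10^5 cells were stimulated with anti-CD3 (OKT3) and anti-CD28 mAbs for 72 h with test agent or medium. Cells were labelled with CFSE (5 μM, 10 min, 37 °C) and cell division was read by flow cytometry. Three or four independent experiments, mean ± SEM.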

PBMC [2] = test: Induction of apoptosis in human activated PBMC assessed as necrosis at 14 uM by annexinV/propidium iodide staining-based flow cytometric analysis
In short: (§2)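 Donor PBMC (10^5) were activated with anti-CD3/CD28 mAbs for 72 h with test agent, medium or controls (camptothecin 30 μg/mL; Triton X-100 0.5%). Readouts were subG1 DNA content by flow cytometry, and annexin V-FITC then propidium iodide staining by flow cytometry. Gates: viable annexin−/PI−; apoptotic annexin+/PI− or +/+; necrotic annexin−/PI+. Three independent experiments, mean ± SEM.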

PBMC [3] = test: Induction of apoptosis in human activated PBMC at 1.8 to 14 uM by annexinV/propidium iodide staining-based flow cytometric analysis; in short: as §2
PBMC [4] = test: Antiproliferative activity against activated human PBMC assessed as decrease in cell division at 1.6 uM after 72 hrs by flow cytometric analysis; in short: as §1
PBMC [5] = test: Induction of apoptosis in human activated PBMC assessed as internucleosomal DNA fragmentation at 1.6 uM by annexinV/propidium iodide staining-based flow cytometric analysis; in short: as §2
PBMC [6] = test: Induction of apoptosis in human activated PBMC assessed as necrotic cells at 1.6 uM by annexinV/propidium iodide staining-based flow cytometric analysis; in short: as §2
PBMC [7] = test: Antiproliferative activity against activated human PBMC assessed as decrease in cell division at 30 ug/ml after 72 hrs by flow cytometric analysis; in short: as §1
PBMC [8] = test: Induction of apoptosis in human activated PBMC at 30 ug/ml by annexinV/propidium iodide staining-based flow cytometric analysis; in short: as §2
PBMC [9] = test: Induction of apoptosis in human activated PBMC assessed as necrosis at 30 ug/ml by annexinV/propidium iodide staining-based flow cytometric analysis; in short: as §2

CC(C)C[C@@H]1NC(=O)CNC(=O)[C@H](CC(N)=O)NC(=O)[C@H](CCCNC(=N)N)NC(=O)[C@H]([C@@H](C)O)NC(=O)[C@@H]2CSSC[C@@H]3NC(=O)[C@H]([C@@H](C)O)NC(=O)CNC(=O)CNC(=O)[C@H](C(C)C)NC(=O)[C@@H]4CSSC[C@H](NC(=O)[C@H]([C@@H](C)O)NC(=O)[C@H](CSSC[C@H](NC(=O)[C@H](C(C)C)NC(=O)[C@@H]5CCCN5C1=O)C(=O)NCC(=O)N[C@@H](CCC(=O)O)C(=O)N[C@@H]([C@@H](C)O)C(=O)N4)NC(=O)CNC(=O)[C@@H]1CCCN1C(=O)[C@H]([C@@H](C)O)NC(=O)[C@H](CC(N)=O)NC3=O)C(=O)N[C@@H](CO)C(=O)N[C@@H](Cc1c[nH]c3ccccc13)C(=O)N1CCC[C@H]1C(=O)N[C@@H](C(C)C)C(=O)N2 [KALATA B1] was tested, and the IC50 (PBMC [1]) was 3.9 µM.
For CC(C)C[C@@H]1NC(=O)CNC(=O)[C@H](CC(N)=O)NC(=O)[C@H](CCCNC(=N)N)NC(=O)[C@H]([C@@H](C)O)NC(=O)[C@H](CS)NC(=O)[C@H](C(C)C)NC(=O)[C@@H]2CCCN2C(=O)[C@H](CCC(=O)O)NC(=O)[C@H](CO)NC(=O)[C@H](CS)NC(=O)[C@H]([C@@H](C)O)NC(=O)[C@H](CS)NC(=O)CNC(=O)[C@@H]2CCCN2C(=O)[C@H]([C@@H](C)O)NC(=O)[C@H](CC(N)=O)NC(=O)[C@H](CS)NC(=O)[C@H]([C@@H](C)O)NC(=O)CNC(=O)CNC(=O)[C@H](C(C)C)NC(=O)[C@H](CS)NC(=O)[C@H]([C@@H](C)O)NC(=O)[C@H](CCC(=O)O)NC(=O)CNC(=O)[C@H](CS)NC(=O)[C@H](C(C)C)NC(=O)[C@@H]2CCCN2C1=O, the Activity (PBMC [2]) was “inactive”, the Activity (PBMC [1]) was “Dose-dependent effect” and the Activity (PBMC [3]) was “inactive”.
CC[C@H](C)[C@H](NC(=O)CN)C(=O)NCC(=O)N[C@@H](C)C(=O)N[C@H](C(=O)N[C@@H](CC(C)C)C(=O)N[C@@H](CCCCN)C(=O)N[C@H](C(=O)N[C@@H](CC(C)C)C(=O)N[C@H](C(=O)N[C@H](C(=O)NCC(=O)N[C@@H](CC(C)C)C(=O)N1CCC[C@H]1C(=O)N[C@@H](C)C(=O)N[C@@H](CC(C)C)C(=O)N[C@H](C(=O)N[C@@H](CO)C(=O)N[C@@H](Cc1c[nH]c2ccccc12)C(=O)N[C@H](C(=O)N[C@@H](CCCCN)C(=O)N[C@@H](CCCNC(=N)N)C(=O)N[C@@H](CCCCN)C(=O)N[C@@H](CCCNC(=N)N)C(=O)N[C@@H](CCC(N)=O)C(=O)N[C@@H](CCC(N)=O)C(N)=O)[C@@H](C)CC)[C@@H](C)CC)[C@@H](C)O)[C@@H](C)O)C(C)C)C(C)C was tested, and the Activity (PBMC [4]) was “Active”, the Activity (PBMC [5]) was “Active” and the Activity (PBMC [6]) was “Active”.
In the case of CC[C@@]1(O)C(=O)OCc2c1cc1n(c2=O)Cc2cc3ccccc3nc2-1, the Activity (PBMC [7]) is reported as “Active”, the Activity (PBMC [8]) is reported as “Active” and the Activity (PBMC [9]) is reported as “Active”.

Reference: ChEMBL document CHEMBL2010783, “Do plant cyclotides have potential as immunosuppressant peptides?” (J Nat Prod, 2012)
